According to ChEMBL document CHEMBL1138496, “Synthesis and evaluation of a novel indoledione class of long chain fatty acid elongase 6 (ELOVL6) inhibitors” (J Med Chem, 2009):

Legend:
[1] = target: T1, Very long chain fatty acid elongase 3 (Homo sapiens, UniProt Q9HB03); assay: Inhibition of human ELOVL3 expressed in african green monkey COS7 cells assessed as stearoyl-CoA elongation; assay type: cell-based, COS-7
T1 sequence (Q9HB03 whole entry): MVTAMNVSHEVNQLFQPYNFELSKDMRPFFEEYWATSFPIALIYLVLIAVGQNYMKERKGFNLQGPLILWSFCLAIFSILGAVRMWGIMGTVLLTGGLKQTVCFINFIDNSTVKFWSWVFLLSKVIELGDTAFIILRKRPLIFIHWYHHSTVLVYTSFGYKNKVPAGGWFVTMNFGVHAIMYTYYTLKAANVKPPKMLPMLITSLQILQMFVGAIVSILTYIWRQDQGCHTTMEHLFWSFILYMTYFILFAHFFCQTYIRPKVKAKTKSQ
How it was run: (§1)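 IC50 against each ELOVL subtype, each with its own fatty acyl-CoA substrate. Human ELOVL6 used palmitoyl-CoA elongation. Radioactive ELOVL6 products were detected with recombinant histidine-tagged ACBP as a probe. Values are mean ± SE, n ≥ 3.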

[2] = target: T2, Very long chain fatty acid elongase 6 (Homo sapiens, UniProt Q9H5J4); assay: Inhibition of human ELOVL6 expressed in african green monkey COS7 cells assessed as palmitoyl-CoA elongation; assay type: cell-based, COS-7; how it was run: as §1
T2 sequence (Q9H5J4 whole entry): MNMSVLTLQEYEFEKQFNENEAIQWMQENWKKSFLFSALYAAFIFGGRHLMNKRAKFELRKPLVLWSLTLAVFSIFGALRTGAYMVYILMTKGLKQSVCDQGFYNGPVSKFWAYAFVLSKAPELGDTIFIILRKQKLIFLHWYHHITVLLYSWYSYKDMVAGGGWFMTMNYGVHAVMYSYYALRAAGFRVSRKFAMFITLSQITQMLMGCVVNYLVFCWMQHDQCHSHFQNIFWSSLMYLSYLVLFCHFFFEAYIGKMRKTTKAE

Mus musculus = assay: Inhibition of ELOVL6 activity in po dosed C57BL/6J mouse liver assessed as […] administered 1 hr before [1-14C]palmitic acid measured after 2 hrs; assay type: functional, organism-based
[3] = target: T3, Very long chain fatty acid elongase 5 (Homo sapiens, UniProt Q9NYP7); assay: Inhibition of human ELOVL5 expressed in african green monkey COS7 cells; assay type: cell-based, COS-7; how it was run: as §1
T3 sequence (Q9NYP7 whole entry): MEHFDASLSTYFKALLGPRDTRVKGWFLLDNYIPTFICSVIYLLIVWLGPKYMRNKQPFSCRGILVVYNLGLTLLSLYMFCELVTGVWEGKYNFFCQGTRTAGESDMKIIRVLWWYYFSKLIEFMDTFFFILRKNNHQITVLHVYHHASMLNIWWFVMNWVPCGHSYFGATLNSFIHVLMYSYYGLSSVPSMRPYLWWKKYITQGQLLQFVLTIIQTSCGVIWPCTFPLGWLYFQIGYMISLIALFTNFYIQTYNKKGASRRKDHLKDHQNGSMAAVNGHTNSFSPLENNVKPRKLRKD

[4] = target: T4, Very long chain fatty acid elongase 6 (Mus musculus, UniProt Q920L5); assay: Inhibition of mouse ELOVL6 expressed in african green monkey COS7 cells; assay type: cell-based, COS-7; how it was run: as §1
T4 sequence (Q920L5 whole entry): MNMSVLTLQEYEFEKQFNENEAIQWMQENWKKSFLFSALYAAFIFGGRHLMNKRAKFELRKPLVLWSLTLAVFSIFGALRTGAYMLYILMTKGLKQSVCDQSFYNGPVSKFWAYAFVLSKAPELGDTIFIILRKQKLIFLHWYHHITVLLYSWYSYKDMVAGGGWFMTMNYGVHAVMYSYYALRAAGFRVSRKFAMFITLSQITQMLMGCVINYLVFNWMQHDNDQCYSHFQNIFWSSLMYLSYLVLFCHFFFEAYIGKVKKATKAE

[5] = Plasma concentration in mouse at 1 mg/kg, po after 8 hrs; assay type: ADME, organism-based; set-up: dose 1 mg/kg, route oral
How it was run: (§2)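 Compound was given orally at 1 mg/kg to mice. Plasma levels were sampled at 2, 4, 8 and 24 h. Values are the mean of n = 3 animals.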

[6] = Plasma concentration in mouse at 1 mg/kg, po after 24 hrs; assay type: ADME, organism-based; set-up: dose 1 mg/kg, route oral; how it was run: as §2
[7] = Plasma concentration in mouse at 10 mg/kg, po after 2 hrs; assay type: ADME, organism-based; set-up: dose 10 mg/kg, route oral
[8] = Drug level in mouse liver at 10 mg/kg, po after 2 hrs; assay type: ADME, organism-based; set-up: dose 10 mg/kg, route oral; conditions: read-out: Drug uptake
[9] = Plasma concentration in mouse at 1 mg/kg, po after 4 hrs; assay type: ADME, organism-based; set-up: dose 1 mg/kg, route oral; how it was run: as §2
[10] = Plasma concentration in mouse at 1 mg/kg, po after 2 hrs; assay type: ADME, organism-based; set-up: dose 1 mg/kg, route oral; how it was run: as §2
[11] = target: T5, Very long chain fatty acid elongase 1 (Homo sapiens, UniProt Q9BW60); assay: Inhibition of human ELOVL1 expressed in african green monkey COS7 cells; assay type: cell-based, COS-7; how it was run: as §1
T5 sequence (Q9BW60 whole entry): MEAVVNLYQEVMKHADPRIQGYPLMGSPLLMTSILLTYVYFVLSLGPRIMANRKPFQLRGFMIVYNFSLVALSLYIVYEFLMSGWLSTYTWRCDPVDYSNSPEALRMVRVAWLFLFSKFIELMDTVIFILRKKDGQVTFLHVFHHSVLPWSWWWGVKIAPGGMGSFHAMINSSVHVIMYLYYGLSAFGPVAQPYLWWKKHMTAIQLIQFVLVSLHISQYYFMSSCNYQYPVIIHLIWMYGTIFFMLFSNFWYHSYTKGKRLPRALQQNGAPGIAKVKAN

[12] = target: T6, Very long chain fatty acid elongase 3 (Mus musculus, UniProt O35949); assay: Inhibition of mouse ELOVL3 expressed in african green monkey COS7 cells; assay type: cell-based, COS-7; how it was run: as §1
T6 sequence (O35949 whole entry): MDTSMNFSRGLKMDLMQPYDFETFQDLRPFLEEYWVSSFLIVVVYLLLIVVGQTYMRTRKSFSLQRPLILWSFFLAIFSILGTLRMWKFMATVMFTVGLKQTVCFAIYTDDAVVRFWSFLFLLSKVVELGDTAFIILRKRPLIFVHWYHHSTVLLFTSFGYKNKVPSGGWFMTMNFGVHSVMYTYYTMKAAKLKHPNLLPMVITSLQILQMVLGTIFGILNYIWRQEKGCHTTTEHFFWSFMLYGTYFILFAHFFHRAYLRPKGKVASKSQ

[13] = target: T7, Very long chain fatty acid elongase 2 (Homo sapiens, UniProt Q9NXB9); assay: Inhibition of human ELOVL2 expressed in african green monkey COS7 cells; assay type: cell-based, COS-7; how it was run: as §1
T7 sequence (Q9NXB9 whole entry): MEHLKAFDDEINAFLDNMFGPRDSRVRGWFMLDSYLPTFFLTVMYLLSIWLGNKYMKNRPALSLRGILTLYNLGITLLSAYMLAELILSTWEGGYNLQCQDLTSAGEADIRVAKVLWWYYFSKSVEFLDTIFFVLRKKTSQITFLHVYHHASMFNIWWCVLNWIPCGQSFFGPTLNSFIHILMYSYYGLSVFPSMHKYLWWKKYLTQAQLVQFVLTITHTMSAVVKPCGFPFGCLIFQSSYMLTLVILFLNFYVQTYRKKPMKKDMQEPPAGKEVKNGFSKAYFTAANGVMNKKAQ

SMILES	IC50 [1] [nM]	IC50 [2] [nM]	other results
Cc1[nH]n(-c2ccc(C(C)C)cc2)c(=O)c1C1(C(F)(F)F)C(=O)N(c2ccccc2)C2=C1C(=O)CC(C)(C)C2 (stereo unspecified)	59	–	–
Cc1[nH]n(-c2ccccc2)c(=O)c1C1(C(F)(F)F)C(=O)N(c2ccccc2)C2=C1C(=O)CC1(CCC1)C2 (stereo unspecified)	–	123	–
Cc1[nH]n(-c2ccccc2)c(=O)c1C1(C(F)(F)F)C(=O)N(c2ccccc2)C2=C1C(=O)CC(c1ccccc1)C2 (stereo unspecified)	–	6260	–
Cc1[nH]n(C2CCCCC2)c(=O)c1C1(C(F)(F)F)C(=O)N(c2ccccc2)C2=C1C(=O)CC(C)(C)C2 (stereo unspecified)	–	> 10000	–
Cc1[nH]n(-c2ccccc2)c(=O)c1C1(C(F)(F)F)C(=O)N(c2ccccc2)C2=C1C(=O)CCC2 (stereo unspecified)	–	4500	–
Cc1[nH]n(-c2ccc(C#N)cc2)c(=O)c1C1(C(F)(F)F)C(=O)N(c2ccccc2)C2=C1C(=O)CC(C)(C)C2 (stereo unspecified)	1100	–	–
CC(C)c1[nH]n(-c2ccccc2)c(=O)c1C1(C(F)(F)F)C(=O)N(c2ccccc2)C2=C1C(=O)CC(C)(C)C2 (stereo unspecified)	–	> 10000	–
Cc1ccc(-n2[nH]c(C)c(C3(C(F)(F)F)C(=O)N(c4ccccc4)C4=C3C(=O)CC(C)(C)C4)c2=O)cc1 (stereo unspecified)	375	–	–
COc1ccc(-n2[nH]c(C)c(C3(C(F)(F)F)C(=O)N(c4ccccc4)C4=C3C(=O)CC(C)(C)C4)c2=O)cc1 (stereo unspecified)	503	–	–
Cc1[nH]n(-c2ccc(Cl)cc2)c(=O)c1C1(C(F)(F)F)C(=O)N(c2ccccc2)C2=C1C(=O)CC(C)(C)C2 (stereo unspecified)	221	–	–
Cc1[nH]n(C(C)C)c(=O)c1C1(C(F)(F)F)C(=O)N(c2ccccc2)C2=C1C(=O)CC(C)(C)C2 (stereo unspecified)	–	> 10000	–
Cc1[nH]n(-c2ccc(OC(F)(F)F)cc2)c(=O)c1C1(C(F)(F)F)C(=O)N(c2ccccc2)C2=C1C(=O)CC(C)(C)C2 (stereo unspecified)	337	–	Activity (Mus musculus): Dose-dependent effect; IC50 [3]: > 10000 nM; IC50 [4]: 31 nM; concentration at 8 h [5]: 1.4 µM; concentration at 24 h [6]: 0.4 µM; concentration at 2 h [7]: 30 µM; concentration at 2 h [8]: 50 µM; concentration at 4 h [9]: 2.8 µM; concentration at 2 h [10]: 3.4 µM; IC50 [11]: > 10000 nM; IC50 [12]: 194 nM; IC50 [13]: > 10000 nM
Cc1[nH]n(-c2ccccc2)c(=O)c1C1(C(F)(F)F)C(=O)N(c2ccccc2)C2=C1C(=O)CC(C)C2 (stereo unspecified)	–	704	–
Cc1[nH]n(C)c(=O)c1C1(C(F)(F)F)C(=O)N(c2ccccc2)C2=C1C(=O)CC(C)(C)C2 (stereo unspecified)	–	2020	–
